PLC-gamma1 inh: PLC-gamma1 enzyme inhibitors, primary screen, biochemical, fluorescence, purified enzyme; 1-phosphatidylinositol 4,5-bisphosphate phosphodiesterase gamma-1 (Homo sapiens), P19174; fluorogenic substrate; inhibition, % at 12.2 µM; actives 0.84% (n = 370,000); AID 720700, 2013
PLCb3 inh: human PLC-beta3 inhibitors, primary screen, biochemical, fluorescence | 1-phosphatidylinositol 4,5-bisphosphate phosphodiesterase beta-3 (Homo sapiens), Q01970 | Purified PLC-beta3, fluorogenic substrate | inhibition, % at 12.2 µM | actives 0.18% (n = 370,000) | AID 720704, 2013; in the data active = inhibition above about 11%
HGIII-sPLA2 inh: human group III sPLA2 inhibitors, primary screen, biochemical, QFRET, BODIPY PC-A2 liposome substrate. AID 743126, 2013. inhibition, % at 12.2 µM. Group 3 secretory phospholipase A2 (Homo sapiens), Q9NZ20. actives 0.56% (n = 370,000). QFRET BODIPY PC-A2 liposome hydrolysis, fluorescence;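 active = inhibition above mean plus 3 SD of compounds lying within the high and low control bounds, cut at about 19% in these data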
procasp3 activ: activators of human procaspase-3 D3A mutant, primary screen, biochemical, absorbance, PC-3 D3A mutant, single concentration. Caspase-3 (Homo sapiens), P42574. recombinant procaspase-3 D3A, Ac-DEVD-pNA absorbance 405 nm. activation, % at 8.5 µM. actives 0.11% (n = 330,000). AID 463141, 2010;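 active = activation above the mean of all tested compounds plus 3 SD, cut at about 21% in these data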
Target sequence (P42574 whole entry D9A/D28A/D175A): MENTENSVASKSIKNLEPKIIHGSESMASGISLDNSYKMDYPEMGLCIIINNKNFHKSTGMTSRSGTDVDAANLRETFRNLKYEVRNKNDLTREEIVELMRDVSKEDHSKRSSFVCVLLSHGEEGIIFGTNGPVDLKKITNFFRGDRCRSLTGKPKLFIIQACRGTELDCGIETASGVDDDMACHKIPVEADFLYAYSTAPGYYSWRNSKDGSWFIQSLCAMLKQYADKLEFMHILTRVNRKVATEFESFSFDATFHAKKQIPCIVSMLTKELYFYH
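assay system = Procaspase-3 D3A mutant | signal = absorbance at 405 nm, 0 and 120 min | times = 1 h preincubation plus 2 h reaction at 25 °C | repeats = single replicate | read-out = % activation between DMSO and enzyme-spiked controls | medium = Zinc-free HEPES saline buffer with Triton X-100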
proCasp7 act: procaspase-7 activators, primary screen, counter-screen for procaspase-3 activator project, biochemical, absorbance, HTS, human | Caspase-7 (Homo sapiens), P55210 | recombinant procaspase-7, Ac-DEVD-pNA absorbance 405 nm; D23A/D198A/D206A triple mutant, cannot self-cleave; scale: DMSO 0, 5 µM enzyme 100 | activation, % at 8.5 µM | actives 0.093% (n = 330,000);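 active = percent activation above the screen-wide mean plus 3 SD, cut at about 25% in these data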
Target sequence (P55210 whole entry D23A/D198A/D206A): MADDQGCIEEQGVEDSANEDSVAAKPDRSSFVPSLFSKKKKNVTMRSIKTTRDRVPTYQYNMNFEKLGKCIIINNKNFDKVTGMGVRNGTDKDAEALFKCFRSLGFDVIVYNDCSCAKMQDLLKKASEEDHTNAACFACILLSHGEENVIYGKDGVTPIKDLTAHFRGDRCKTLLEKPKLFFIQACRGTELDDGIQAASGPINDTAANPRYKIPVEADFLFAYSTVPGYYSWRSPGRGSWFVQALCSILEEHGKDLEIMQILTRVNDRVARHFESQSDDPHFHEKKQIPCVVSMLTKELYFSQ
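Assay system: Uncleavable procaspase-7 mutant enzyme | Input: 2 µM procaspase-7 mutant as dispensed | Timing: 1 h compound preincubation, 2 h substrate cleavage, 25 °C | Repeats: One well per compound | Control set: DMSO wells as 0%, DMSO with 5 µM added PC-7 as 100% | Technique: Epi-absorbance of released pNA at 405 nm, two timepoints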
PLCgamma1 ctr: PLC-gamma1 enzyme inhibitors, counter-screen for PLC-beta3 inhibitor project, biochemical, fluorescence; shares compounds with PLC-gamma1 inh; actives 3.1% (n = 3,300); inhibition, % at 12.3 µM; purified PLC-gamma1, fluorogenic substrate
PLCbeta3 conf: PLC-beta3 inhibitor confirmation, biochemical, fluorescence, purified enzyme; shares compounds with PLC-gamma1 inh; fluorogenic substrate fluorescence; inhibition, % at 12.3 µM; actives 1% (n = 3,300); AID 743261, 2014; in the data active = inhibition above about 11%
Each line names hits and unclear results; the compound was inactive in the other large screens (follow-up assays come after a bar, where shown). Compounds with a hit are over-represented: about 1.6% of the library has one in this group of screens. Cut-off read from the data, not from the text of the source, unless noted: active = inhibition above about 9.5%; inactive = the rest.

COC(=O)C1=C(c2cccc(OCc3ccccc3)c2)C[C@@H]2CC[C@H]1N2C(=O)NC1CCN(Cc2ccccc2)CC1	PLC-gamma1 inh 12 | PLCgamma1 ctr inactive | PLCbeta3 conf inactive
O=[N+]([O-])c1ccc(C(c2ccc([N+](=O)[O-])cc2)c2ccc([N+](=O)[O-])cc2)cc1	none (no result: procasp3 activ, proCasp7 act)
COC(=O)C1=C(c2ccc(OCc3ccccc3)cc2)C[C@@H]2CC[C@H]1N2C(=O)NCc1cccc(C(F)(F)F)c1	none
CCCCC(=O)N/N=C/c1c(O)n(C2CC2)c(=S)[nH]c1=O	PLC-gamma1 inh 10 | PLCgamma1 ctr inactive | PLCbeta3 conf inactive
COc1ccccc1N	none (no result: procasp3 activ, proCasp7 act)
Cc1nc2ccc(P(=O)(O)O)cc2s1	none (no result: PLC-gamma1 inh, PLCb3 inh, HGIII-sPLA2 inh)
Cc1cc(C)c(C)c(C(O)(C(=O)O)c2ccccc2)c1 (centres undefined)	none (no result: procasp3 activ, proCasp7 act)
Cc1ccc2c(c1)C1CN(C)CCC1N2C(=O)COc1ccc(S(=O)(=O)N2CCOCC2)cc1 (centres undefined)	none
CCN1CCC2(CC1)NC(CO)(CO)CO2	PLC-gamma1 inh 11 | PLCgamma1 ctr inactive | PLCbeta3 conf inactive
CC[C@H]1c2ccccc2[C@@H]2CC[C@H]1N2c1ccccc1	none (no result: procasp3 activ, proCasp7 act)
COP(=O)(OC)C(O)C(Cl)(Cl)Cl (centres undefined)	none (no result: PLC-gamma1 inh, PLCb3 inh, HGIII-sPLA2 inh)
O=c1[nH]c2ccccc2o1	none
O=C(COc1ccccc1)N1CCN(Cc2c[nH]c3ccccc23)CC1	PLC-gamma1 inh 11 | PLCgamma1 ctr inactive | PLCbeta3 conf inactive
Cn1cnc([N+](=O)[O-])c1Sc1ccc([N+](=O)[O-])cc1	PLCb3 inh 11 | PLCgamma1 ctr inactive | PLCbeta3 conf inactive
COC(=O)c1c(C)n(Cc2ccc3c(c2)OCO3)c2ccc(O)cc12	PLC-gamma1 inh 11 | PLCgamma1 ctr inactive | PLCbeta3 conf inactive
c1cnc(N2CCNCC2)nc1	none
COc1ccc(-c2ccc3c(c2)CN(c2cccc(Cl)c2)Cc2cnnn2-3)cc1	PLC-gamma1 inh 13 (no result: procasp3 activ, proCasp7 act) | PLCgamma1 ctr inactive | PLCbeta3 conf inactive
O=C1NCN(c2ccccc2)C12CCN(C(c1cc3ccccc3o1)c1nnnn1-c1ccc3c(c1)OCCO3)CC2 (centres undefined)	none (no result: procasp3 activ, proCasp7 act)
CC(=NCCCN1CCOCC1)c1c(O)[nH]c(=O)[nH]c1=O	PLC-gamma1 inh 15 | PLCgamma1 ctr inactive | PLCbeta3 conf inactive
CC1(C)CC(=O)CC(C)(C)N1O	PLC-gamma1 inh 11 (no result: procasp3 activ, proCasp7 act) | PLCgamma1 ctr inactive | PLCbeta3 conf inactive
C=C1[C@H]2CC[C@H]3[C@]4(C)C[C@H](O[C@@H]5OC(CO)[C@@H](OSOOO)[C@H](OS(=O)(=O)O)[C@H]5OC(=O)CC(C)C)C[C@@H](C(=O)O)[C@H]4CC[C@]3(C2)[C@H]1O (some centres undefined)	PLCb3 inh 12 | PLCgamma1 ctr inactive | PLCbeta3 conf inactive
CCCCN(Cc1ccccc1)C1CCN(CCc2ccccc2)CC1	PLC-gamma1 inh 13 | PLCgamma1 ctr inactive | PLCbeta3 conf inactive
CSc1ccc(C(=O)C(C)(C)N2CCOCC2)cc1	PLC-gamma1 inh 11 | PLCgamma1 ctr inactive | PLCbeta3 conf inactive
O=C1CN=C(c2ccccc2)c2ccccc2N1Cc1ccc(C(F)(F)F)cc1	none
CCOC(=O)[C@]12Cc3ccc4ccccc4c3[C@H]1N(Cc1ccccc1)C(=O)c1ccccc12	PLC-gamma1 inh 11 (no result: procasp3 activ, proCasp7 act) | PLCgamma1 ctr inactive | PLCbeta3 conf inactive
CCC(=NCC1CCCO1)c1c(O)n(-c2ccccc2)c(=O)[nH]c1=O (centres undefined)	none
Cc1cccc(OCC(=O)N2CCN(Cc3ccncc3)CC2)c1	PLC-gamma1 inh 13 | PLCgamma1 ctr inactive | PLCbeta3 conf inactive
COc1ccccc1-n1c(CNCC2CCCO2)nc2ccccc2c1=O (centres undefined)	PLC-gamma1 inh 13, PLCb3 inh 11 | PLCgamma1 ctr 9.6 | PLCbeta3 conf inactive
Cc1ccc(CN2CCC3CCC(C3)C2)c(O)c1 (centres undefined)	none (no result: procasp3 activ, proCasp7 act)
Cc1cccc(C)c1OP(N)(=O)Oc1c(C)cccc1C	PLC-gamma1 inh 9.6 | PLCgamma1 ctr inactive | PLCbeta3 conf inactive
CN(C)CP(=O)(O)CN(C)C=O	PLCb3 inh 12 | PLCgamma1 ctr inactive | PLCbeta3 conf inactive
COC(=O)C1=C(C(=O)OC)C2OC1c1cc3ccccc3cc12	none (no result: procasp3 activ, proCasp7 act)
COc1ccc(-n2c(O)c(C(C)=NCc3ccco3)c(=O)[nH]c2=O)cc1	none
CCOP(=O)(OCC)C1(O)C(=O)Nc2ccccc21 (centres undefined)	none
CCCCn1c(O)c(C(CC)=NCCc2ccccc2)c(=O)[nH]c1=O	PLC-gamma1 inh 9.9 | PLCgamma1 ctr inactive | PLCbeta3 conf inactive
CCC(=NCCc1ccccc1)c1c(O)n(C)c(=O)n(C)c1=O	none
O=C(C[N+]12CCC(CC1)C(CO)C2)c1ccc([N+](=O)[O-])cc1 (centres undefined)	none
Cc1cc(C)n2nc(SC(C)C(=O)N3CCC4(CC3)OCCO4)nc2n1 (centres undefined)	PLC-gamma1 inh 12 | PLCgamma1 ctr inactive | PLCbeta3 conf inactive
CCC(=NCC1CCCO1)c1c(O)n(Cc2ccccc2)c(=O)[nH]c1=O (centres undefined)	PLCb3 inh 20 | PLCgamma1 ctr inactive | PLCbeta3 conf 15
O=C1NC(=S)NC(=O)C1c1ccccc1	none (no result: procasp3 activ, proCasp7 act)
CCC(Oc1cc(Cl)ccc1Cl)C(=O)N1CCC2(CC1)OCCO2 (centres undefined)	none
CN1C(=O)C(c2ccccc2)C(=O)N(C)C1=O	none
CC12CCC(=O)C=C1CC(O)C1C2CCC2(C)C1CCC2(C)O (centres undefined)	none (no result: procasp3 activ, proCasp7 act)
COC(=O)C1=C(c2ccc(OC(F)(F)F)cc2)C[C@@H]2CC[C@H]1N2C(=O)N1CCCC1	PLC-gamma1 inh 12 | PLCgamma1 ctr inactive | PLCbeta3 conf inactive
O=C(O)c1ccccc1NC(=O)N1C[C@H]2C[C@@H](C1)c1cccc(=O)n1C2	none
